According to ChEMBL document CHEMBL3259814, “Synthesis and biological evaluation of compounds which contain pyrazole, thiazole and naphthalene ring as antitumor agents” (Bioorg Med Chem Lett, 2014):
The source made the active and inactive calls. No cut-off for these calls is given here.

Columns and labels:
[1] = tested on: HepG2; experiment: cells; type: functional, cell-based; conditions: Homo sapiens;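 note: antiproliferative effect read out as growth inhibition by CCK8 assay, measured after 24–48 h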
[2] = Antiproliferative activity against human BGC823 cells assessed as growth inhibition after 24 to 48 hrs by CCK8 assay; type: functional, cell-based; conditions: BGC-823
Outline: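 The CCK8 assay was run on BGC823 cells alongside HeLa and HepG2 cells. Inhibition of cell proliferation was reported as IC50.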

[3] = Antiproliferative activity against human macrophages assessed as alteration in cell morphology after 24 hrs by CCK8 assay; type: cell-based, Macrophage
[4] = tested on: HeLa; experiment: cells; type: functional, cell-based; conditions: Homo sapiens
[5] = target: Epidermal growth factor receptor (Homo sapiens, UniProt P00533); type: cell-based, Sf-9
Epidermal growth factor receptor, sequence (P00533 whole entry): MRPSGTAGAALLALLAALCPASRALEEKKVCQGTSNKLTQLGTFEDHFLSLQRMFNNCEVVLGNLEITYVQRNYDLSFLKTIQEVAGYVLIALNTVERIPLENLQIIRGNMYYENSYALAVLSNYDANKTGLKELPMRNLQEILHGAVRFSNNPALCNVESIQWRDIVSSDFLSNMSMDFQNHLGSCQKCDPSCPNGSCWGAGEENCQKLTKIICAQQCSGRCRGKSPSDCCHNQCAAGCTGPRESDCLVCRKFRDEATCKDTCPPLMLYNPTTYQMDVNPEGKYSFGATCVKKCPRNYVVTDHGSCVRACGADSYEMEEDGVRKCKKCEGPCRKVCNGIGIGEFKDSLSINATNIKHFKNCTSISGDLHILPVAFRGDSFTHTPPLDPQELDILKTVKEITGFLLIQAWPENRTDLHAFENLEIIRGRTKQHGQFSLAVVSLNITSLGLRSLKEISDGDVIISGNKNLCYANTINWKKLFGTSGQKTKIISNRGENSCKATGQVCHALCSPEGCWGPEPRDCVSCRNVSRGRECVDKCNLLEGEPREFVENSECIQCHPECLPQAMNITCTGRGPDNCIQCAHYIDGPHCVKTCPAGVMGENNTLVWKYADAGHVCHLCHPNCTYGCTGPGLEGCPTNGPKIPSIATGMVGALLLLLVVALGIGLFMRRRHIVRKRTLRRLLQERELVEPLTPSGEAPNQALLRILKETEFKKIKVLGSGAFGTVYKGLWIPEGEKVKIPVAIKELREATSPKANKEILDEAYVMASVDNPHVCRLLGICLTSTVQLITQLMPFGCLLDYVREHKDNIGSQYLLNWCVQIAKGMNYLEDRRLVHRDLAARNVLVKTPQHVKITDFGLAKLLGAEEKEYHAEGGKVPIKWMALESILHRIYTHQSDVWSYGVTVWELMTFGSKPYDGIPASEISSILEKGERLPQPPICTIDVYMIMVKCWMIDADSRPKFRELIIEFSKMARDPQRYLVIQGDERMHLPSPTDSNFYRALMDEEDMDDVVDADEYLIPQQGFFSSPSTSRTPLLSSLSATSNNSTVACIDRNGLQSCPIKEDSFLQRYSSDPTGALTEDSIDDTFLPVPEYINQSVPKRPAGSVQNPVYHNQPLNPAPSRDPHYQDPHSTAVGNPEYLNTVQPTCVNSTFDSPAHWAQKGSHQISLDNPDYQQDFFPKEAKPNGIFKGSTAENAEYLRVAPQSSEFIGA

[6] = tested on: HeLa; experiment: Toxicity against human HeLa cells assessed as survival at 0.14 uM by CCK8 assay; type: cell-based
Outline: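 HeLa survival ratio was measured against compound concentration by CCK8 assay, including 0.14 µM. This was done before the migration testing.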

[7] = tested on: HeLa; experiment: Antimetastatic activity against human HeLa cells at 0.08 to 0.12 uM by transwell migration assay; type: functional, cell-based
Outline: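 HeLa cell migration was tested at 0.08, 0.10 and 0.12 µM. Migrating cells are expressed as a percentage of an untreated control set at 100%. Data are mean ± SD, with p < 0.05 versus control.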

Row | SMILES | IC50 [1] [µM] | IC50 [4] [µM] | IC50 [5] [µM] | IC50 [2] [µM] | CC50 at 24 h [3] [µM] | Activity [6] | Activity [7]
1 | COc1ccc(C2=NN(C3=NC(=O)CS3)C(c3ccc4ccccc4c3)C2)cc1 (centres undefined) | 10.4 | 1.48 | – | 6.94 | 363 | – | –
2 | Cc1ccc(C2=NN(C3=NC(=O)CS3)C(c3ccc4ccccc4c3)C2)cc1 (centres undefined) | 12.7 | 1.76 | 3.25 | 7.79 | – | – | –
3 | O=C1CSC(N2N=C(c3ccc(F)cc3)CC2c2ccc3ccccc3c2)=N1 (centres undefined) | 24.1 | 9.17 | – | 14.9 | – | – | –
4 | O=C1CSC(N2N=C(c3ccc(Br)cc3)CC2c2cccc3ccccc23)=N1 (centres undefined) | 13.4 | 5.81 | – | 14.6 | – | – | –
5 | O=C1CSC(N2N=C(c3ccc(Br)cc3)CC2c2ccc3ccccc3c2)=N1 (centres undefined) | 18.2 | 4.22 | – | 11.7 | – | – | –
6 | O=C1CSC(N2N=C(c3ccc(Cl)cc3)CC2c2ccc3ccccc3c2)=N1 (centres undefined) | 20.4 | 6.32 | – | 13.2 | – | – | –
7 | O=C1CSC(N2N=C(c3ccc(F)cc3)CC2c2cccc3ccccc23)=N1 (centres undefined) | 19.5 | 11.2 | – | 19.3 | – | – | –
8 | O=C1CSC(N2N=C(c3ccc(Cl)cc3)CC2c2cccc3ccccc23)=N1 (centres undefined) | 16.4 | 8.84 | – | 16.4 | – | – | –
9 | O=C1CSC(N2N=C(c3ccccc3)CC2c2ccc3ccccc3c2)=N1 (centres undefined) | 15.7 | 3.18 | 6.31 | 8.86 | 345 | – | –

Now from value to compound, other results behind:

Row | IC50 [1] [µM] | IC50 [4] [µM] | IC50 [5] [µM] | SMILES | IC50 [2] [µM] | CC50 at 24 h [3] [µM] | Activity [6] | Activity [7]
10 | 10.1 | 4.62 | – | O=C1CSC(N2N=C(c3ccccc3)CC2c2cccc3ccccc23)=N1 (centres undefined) | 11.2 | – | – | –
11 | 5.94 | 1.33 | 1.32 | Cc1ccc(C2=NN(C3=NC(=O)CS3)C(c3cccc4ccccc34)C2)cc1C (centres undefined) | 7.11 | 383 | – | –
12 | 7.85 | 2.54 | 5.53 | COc1ccc(C2=NN(C3=NC(=O)CS3)C(c3cccc4ccccc34)C2)cc1 (centres undefined) | 8.21 | 273 | – | –
13 | 8.49 | 0.86 | 0.12 | Cc1ccc(C2=NN(C3=NC(=O)CS3)C(c3ccc4ccccc4c3)C2)cc1C (centres undefined) | 6.02 | 397 | Non-toxic | Active
14 | 8.66 | 3.21 | – | Cc1ccc(C2=NN(C3=NC(=O)CS3)C(c3cccc4ccccc34)C2)cc1 (centres undefined) | 10 | – | – | –
